Columns and labels:
[1] = target: Voltage-gated inwardly rectifying potassium channel KCNH2 (Homo sapiens, UniProt Q12809); assay: Binding affinity to human ERG
[2] = target: C-C chemokine receptor type 2 (Homo sapiens, UniProt P41597); assay: Binding affinity to CCR2 receptor (unknown origin)
hERG (KCNH2) = hERG (KCNH2) (Homo sapiens, UniProt Q12809); assay: Inhibition of human ERG at 3 uM by patchxpress assay
[3] = AUC in rat at 10 mg/kg, po; type: ADME, organism-based; parameters: dose 10 mg/kg, route oral; details: plasma
Method in brief: (§1)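 Rat pharmacokinetics after a single oral dose of 10 mpk given in 0.5% methocel. Maximum plasma concentration and plasma exposure (AUC) were taken from the plasma concentration–time profile.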

[4] = Cmax in rat at 10 mg/kg, po; type: ADME, organism-based; parameters: dose 10 mg/kg, route oral; details: in vivo; method in brief: as §1

Chain of C-C chemokine receptor type 2 (P41597 whole entry): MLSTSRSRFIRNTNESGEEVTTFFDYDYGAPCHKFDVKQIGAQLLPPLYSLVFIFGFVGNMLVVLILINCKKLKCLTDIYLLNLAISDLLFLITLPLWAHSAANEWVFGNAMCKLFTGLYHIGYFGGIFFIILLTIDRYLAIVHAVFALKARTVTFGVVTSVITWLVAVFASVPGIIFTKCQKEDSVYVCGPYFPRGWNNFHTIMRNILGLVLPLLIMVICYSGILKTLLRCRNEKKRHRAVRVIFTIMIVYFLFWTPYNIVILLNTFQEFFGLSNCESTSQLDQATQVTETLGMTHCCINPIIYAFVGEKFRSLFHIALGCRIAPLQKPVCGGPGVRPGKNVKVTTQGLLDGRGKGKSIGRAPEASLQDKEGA
Chain of Voltage-gated inwardly rectifying potassium channel KCNH2 (Q12809 whole entry): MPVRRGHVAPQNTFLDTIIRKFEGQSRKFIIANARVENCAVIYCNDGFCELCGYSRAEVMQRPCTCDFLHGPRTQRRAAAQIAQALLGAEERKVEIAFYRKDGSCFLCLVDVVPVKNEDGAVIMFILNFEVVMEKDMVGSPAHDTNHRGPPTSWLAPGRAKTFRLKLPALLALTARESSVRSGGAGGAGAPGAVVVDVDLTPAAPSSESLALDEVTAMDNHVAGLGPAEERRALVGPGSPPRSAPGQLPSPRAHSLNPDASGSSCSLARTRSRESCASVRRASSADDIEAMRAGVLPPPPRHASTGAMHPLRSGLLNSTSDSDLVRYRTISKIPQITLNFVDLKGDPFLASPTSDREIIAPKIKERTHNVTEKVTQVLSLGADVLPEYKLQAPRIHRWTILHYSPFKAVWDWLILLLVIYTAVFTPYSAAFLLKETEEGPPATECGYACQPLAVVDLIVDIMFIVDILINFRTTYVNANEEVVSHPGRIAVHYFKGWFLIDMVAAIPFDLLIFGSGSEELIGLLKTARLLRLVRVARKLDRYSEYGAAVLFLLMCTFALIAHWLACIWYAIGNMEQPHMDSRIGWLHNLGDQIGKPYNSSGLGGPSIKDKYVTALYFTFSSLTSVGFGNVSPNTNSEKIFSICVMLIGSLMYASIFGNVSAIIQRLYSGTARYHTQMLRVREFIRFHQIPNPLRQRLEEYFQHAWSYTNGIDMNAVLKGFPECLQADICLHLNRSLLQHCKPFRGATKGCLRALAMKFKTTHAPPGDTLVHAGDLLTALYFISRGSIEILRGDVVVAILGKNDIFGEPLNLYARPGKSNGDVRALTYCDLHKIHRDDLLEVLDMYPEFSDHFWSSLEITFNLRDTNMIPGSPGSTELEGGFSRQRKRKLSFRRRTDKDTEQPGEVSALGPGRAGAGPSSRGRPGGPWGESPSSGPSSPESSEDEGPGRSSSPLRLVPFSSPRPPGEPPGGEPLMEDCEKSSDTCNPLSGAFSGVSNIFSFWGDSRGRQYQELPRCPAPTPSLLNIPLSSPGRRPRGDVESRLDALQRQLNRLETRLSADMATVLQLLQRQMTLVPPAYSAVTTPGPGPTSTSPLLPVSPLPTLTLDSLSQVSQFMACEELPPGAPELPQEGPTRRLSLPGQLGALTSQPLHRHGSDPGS
Chain of hERG (KCNH2) (Q12809 whole entry): as above

Row | Compound | IC50 [1] [µM] | IC50 [2] [nM] | inhibition at 3 µM (hERG (KCNH2)) [%] | AUC [3] [ng·h/mL] | Cmax [4] [ng/mL]
1 | COC1COCCC1N[C@@H]1C[C@H]2CN(C(=O)/C=C/C(C)(C)C)C[C@@]2(C(=O)N2CCc3ncc(C(F)(F)F)cc3C2)C1 (mixture of isomers) | > 50 | 68 | – | – | –
2 | COC1COCCC1N[C@@H]1C[C@H]2CN(C3CC3)C[C@@]2(C(=O)N2CCc3ncc(C(F)(F)F)cc3C2)C1 (mixture of isomers) | – | 180 | – | – | –
3 | COC1COCCC1N[C@@H]1C[C@H]2CN(C(=O)OCC(C)(C)C)C[C@@]2(C(=O)N2CCc3ncc(C(F)(F)F)cc3C2)C1 (mixture of isomers) | > 50 | 59 | – | – | –
4 | COC1COCCC1N[C@@H]1C[C@H]2CN(C(=O)OCC(C)C)C[C@@]2(C(=O)N2CCc3ncc(C(F)(F)F)cc3C2)C1 (mixture of isomers) | > 50 | 35 | – | – | –
5 | COC1COCCC1N[C@@H]1C[C@H]2CN(C(=O)OCCNC(C)=O)C[C@@]2(C(=O)N2CCc3ncc(C(F)(F)F)cc3C2)C1 (mixture of isomers) | > 50 | 45 | – | – | –
6 | COC1COCCC1N[C@@H]1C[C@H]2CN(C(=O)C#CC3CC3)C[C@@]2(C(=O)N2CCc3ncc(C(F)(F)F)cc3C2)C1 (mixture of isomers) | 49.6 | 87 | – | – | –
7 | COC1COCCC1N[C@@H]1C[C@H]2CN(C(C)=O)C[C@@]2(C(=O)N2CCc3ncc(C(F)(F)F)cc3C2)C1 (mixture of isomers) | > 50 | 395 | – | – | –
8 | COC1COCCC1N[C@@H]1C[C@H]2CN(C(=O)NC(C)C)C[C@@]2(C(=O)N2CCc3ncc(C(F)(F)F)cc3C2)C1 (mixture of isomers) | > 50 | 410 | – | – | –
9 | COC1COCCC1N[C@@H]1C[C@H]2CNC[C@@]2(C(=O)N2CCc3ncc(C(F)(F)F)cc3C2)C1 (mixture of isomers) | > 50 | – | – | – | –
10 | COC1COCCC1N[C@@H]1C[C@H]2CN(/C(N)=N\C#N)C[C@@]2(C(=O)N2CCc3ncc(C(F)(F)F)cc3C2)C1 (mixture of isomers) | > 50 | 37 | – | – | –
11 | COC1COCCC1N[C@@H]1C[C@H]2CN(C(C)C)C[C@@]2(C(=O)N2CCc3ncc(C(F)(F)F)cc3C2)C1 (mixture of isomers) | > 50 | 1210 | – | – | –
12 | COC1COCCC1N[C@@H]1C[C@H]2CN(C(=O)/C=C/c3ccccc3)C[C@@]2(C(=O)N2CCc3ncc(C(F)(F)F)cc3C2)C1 (mixture of isomers) | 24.1 | – | – | – | –
13 | COC1COCCC1N[C@@H]1C[C@H]2CN(C(=O)NCc3ccccc3)C[C@@]2(C(=O)N2CCc3ncc(C(F)(F)F)cc3C2)C1 (mixture of isomers) | > 50 | 57 | – | – | –
14 | COC1COCCC1N[C@@H]1C[C@H]2CN(C(=O)OCCC3CCOCC3)C[C@@]2(C(=O)N2CCc3ncc(C(F)(F)F)cc3C2)C1 (mixture of isomers) | > 50 | 31 | 7.3 | 427 | 145
15 | COC1COCCC1N[C@@H]1C[C@H]2CN(c3nccs3)C[C@@]2(C(=O)N2CCc3ncc(C(F)(F)F)cc3C2)C1 (mixture of isomers) | > 50 | 152 | – | – | –
16 | COC1COCCC1N[C@@H]1C[C@H]2CN(c3ccccc3)C[C@@]2(C(=O)N2CCc3ncc(C(F)(F)F)cc3C2)C1 (mixture of isomers) | 22.9 | 62 | – | – | –
17 | COC(=O)N1C[C@@H]2C[C@@H](NC3CCOCC3OC)C[C@]2(C(=O)N2CCc3ncc(C(F)(F)F)cc3C2)C1 (mixture of isomers) | > 50 | 410 | – | – | –
18 | COC1COCCC1N[C@@H]1C[C@H]2CN(C3COC3)C[C@@]2(C(=O)N2CCc3ncc(C(F)(F)F)cc3C2)C1 (mixture of isomers) | > 50 | 126 | – | – | –
19 | COC1COCCC1N[C@@H]1C[C@H]2CN(C(N)=O)C[C@@]2(C(=O)N2CCc3ncc(C(F)(F)F)cc3C2)C1 (mixture of isomers) | > 50 | 64 | – | 74 | 70.6
20 | CNC(=O)N1C[C@@H]2C[C@@H](NC3CCOCC3OC)C[C@]2(C(=O)N2CCc3ncc(C(F)(F)F)cc3C2)C1 (mixture of isomers) | > 50 | 77 | – | – | –
21 | COC1COCCC1N[C@@H]1C[C@H]2CN(C)C[C@@]2(C(=O)N2CCc3ncc(C(F)(F)F)cc3C2)C1 (mixture of isomers) | > 50 | – | – | – | –
22 | CCN1C[C@@H]2C[C@@H](NC3CCOCC3OC)C[C@]2(C(=O)N2CCc3ncc(C(F)(F)F)cc3C2)C1 (mixture of isomers) | 42.6 | 629 | – | – | –
23 | COC1COCCC1N[C@@H]1C[C@H]2CN(C(=O)OCCN3CCCC3)C[C@@]2(C(=O)N2CCc3ncc(C(F)(F)F)cc3C2)C1 (mixture of isomers) | > 50 | 33 | – | – | –
24 | COC1COCCC1N[C@@H]1C[C@H]2CN(C(=O)OCc3ccccc3)C[C@@]2(C(=O)N2CCc3ncc(C(F)(F)F)cc3C2)C1 (mixture of isomers) | > 50 | 118 | – | – | –
25 | COCCOC(=O)N1C[C@@H]2C[C@@H](NC3CCOCC3OC)C[C@]2(C(=O)N2CCc3ncc(C(F)(F)F)cc3C2)C1 (mixture of isomers) | > 50 | 82 | – | – | –
26 | COC1COCCC1N[C@@H]1C[C@H]2CN(C(=O)OCCN3CCOCC3)C[C@@]2(C(=O)N2CCc3ncc(C(F)(F)F)cc3C2)C1 (mixture of isomers) | > 50 | 41 | – | – | –
27 | COC1COCCC1N[C@@H]1C[C@H]2CN(C(=O)OCC3CCOCC3)C[C@@]2(C(=O)N2CCc3ncc(C(F)(F)F)cc3C2)C1 (mixture of isomers) | – | 32 | – | – | –
28 | COC1COCCC1N[C@@H]1C[C@H]2CN(C(=O)Oc3ccccc3)C[C@@]2(C(=O)N2CCc3ncc(C(F)(F)F)cc3C2)C1 (mixture of isomers) | > 50 | 560 | – | – | –
